Results as given in the RNAGym collection of RNA variant scans (doi:10.1126/science.aae0568).
Fewer inactive variants are shown than the library holds.

B1: tRNA (parent)
chain: GUUCCGUUGGCGUAAUGGUAACGCGUCUCCCUCCUAAGGAGAAGACUGCGGGUUCGAGUCCCGUACGGAACG

Variants of: B1
Test: yeast fitness relative to wild type (ratio to wild type); higher = fitter; tRNA-Arg(CCU), competitive growth, 37 C, YPD
Procedure, shortened: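 Variants of the tRNA-Arg(CCU) gene, chemically synthesised with a 3% per-site mutation rate at 69 sites, were placed at the native genomic locus in Saccharomyces cerevisiae. The pooled strains were competed in YPD at 37°C for 24 hours in six parallel replicates. Gene amplicons from the start population and from each end population were read by 100-nucleotide paired-end sequencing. Darwinian fitness relative to wild type came from changes in genotype frequencies; genotypes needed ≥ 100 starting reads, and estimates < 0.5 were set to 0.5.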

Row | Variant | yeast fitness
1 | U13A U59C C66A | ≤ 0.5
2 | U13A A20G C24U U59C | ≤ 0.5
3 | U13C G23C C29G A43U G50A A65C | ≤ 0.5
4 | U13A C27A C61U C66U | ≤ 0.5
5 | U13C G17A A43U | 0.523
6 | U13A C22A C29A G41C G50C | ≤ 0.5
7 | U13C A14G C24G C49G A69G | ≤ 0.5
8 | U13A C30U G39C C55G | 0.545
9 | U13A G50C U59A | 0.594
10 | G12U C33U C34G | ≤ 0.5
11 | U13C C61U | 0.928
12 | U13A C27U A37C C61U | ≤ 0.5
13 | G12C U59C A69C | 0.665
14 | U13A C31U C46A | 0.665
15 | U13A A20U A37C | 0.557
16 | U13A C24A A45U G50A G56A | ≤ 0.5
17 | U13C A21C C55U A69C | ≤ 0.5
18 | U13C A69U | 1.07
19 | U13A U16A C24G C33G | ≤ 0.5
20 | U13A A40C A69G | 0.629
21 | G12C U47A G52C | ≤ 0.5
22 | U13C A20C A21C C46G | ≤ 0.5
23 | U13A C31U A40U | 1.04
24 | U13A U32A A37U | ≤ 0.5

Row | Variant | yeast fitness
25 | U13C G18C | 0.618
26 | U13C C24G | 0.672
27 | U13C C31U U47G | 0.562
28 | U13C C27G A36G U54G | ≤ 0.5
29 | U13A C34G G50A C60G C61U | ≤ 0.5
30 | U13A C49U A65C | 0.624
31 | U13C G18C G52C G56A | ≤ 0.5
32 | U13C C33U | 0.744
33 | U13C A15U C46A C66U | ≤ 0.5
34 | U13C C30G C31A | ≤ 0.5
35 | U13A U28A C30G C46U G56C | ≤ 0.5
36 | G12U C30G | ≤ 0.5
37 | U13C C34G A40U A45C A57C C61U | ≤ 0.5
38 | G12U U54C | 0.59
39 | U13A C66U | 0.857
40 | U13C A45C G56A | 0.743
41 | U13C G51C C66A | ≤ 0.5
42 | U13C C31G | 0.933
43 | U13C C22G C24U A37C G51C C55U A69C A70U | ≤ 0.5
44 | U13A U53A C61U | ≤ 0.5
45 | U13C C33U A45G G50A C66A G68A A70U | ≤ 0.5
46 | U13C C27G U35G C49G A57C | ≤ 0.5
47 | U13A C62G C66A | ≤ 0.5
48 | U13A U28C C55U | 0.741

Row | Variant | yeast fitness
49 | U13A G68U | 0.824
50 | U13A C24A C30A | 0.605
51 | U13A U32C A65C | 0.539
52 | U13A C27A A36G A42C | ≤ 0.5
53 | U13A A43C A57C A70U | 0.551
54 | U13C G25C C61U | 1.14
55 | U13A C22A A36U | ≤ 0.5
56 | U13A C27G A43C A45U U64C | 0.582
57 | G12C U28C C30U C66A | ≤ 0.5
58 | U13A A42U C66U | 0.704
59 | U13A C61A A65G | 0.544
60 | U13C A15C C22U C34A C66A | ≤ 0.5
61 | U13A C29U C31U G50C | 0.508
62 | U13C G44C G58A G68A | 0.572
63 | U13A G23C C27G U53C C61A G68A | 0.584
64 | U13C C29A G51C G63A | ≤ 0.5
65 | U13A G23C U32G G58C C61A A65U | ≤ 0.5
66 | U13A A14U C27G C46G | 0.553
67 | U13C A15G A21G U47G A65C | ≤ 0.5
68 | U13C A15U G23A C33A A42G G56A | ≤ 0.5
69 | U13A C49U U54C C62U G68C | ≤ 0.5
70 | U13C C33A G41A A45C U59C A65U | ≤ 0.5
71 | G12C U19A | 0.742
72 | U13A A20C A40U | ≤ 0.5

Row | Variant | yeast fitness
73 | U13A C33A A36U A70C | 0.518
74 | U13A A20G G41A G51C G67C | ≤ 0.5
75 | U13A C22A C46U | 0.633
76 | U13C C22A | 0.791
77 | U13C C22G | 0.709
78 | U13A C46U U64C A69U | ≤ 0.5
79 | U13C A20G A37U C61A | ≤ 0.5
80 | U13A C22A A42U | 0.582
81 | G12C U16C C31G | ≤ 0.5
82 | U13A C27U C31U | 0.673
83 | U13C C24G C49G | ≤ 0.5
84 | U13A U19A C24G C27U C33G G52C | ≤ 0.5
85 | U13C G63C | 0.742
86 | U13A U28A G63A G67A | ≤ 0.5
87 | U13A U32C G67A A70G | 0.547
88 | U13C G41C A70C | 0.566
89 | U13A U47C A69U | 0.743
90 | U13C G38C | 0.644
91 | U13A G48C C55G C66A | 0.584
92 | G12C U59G | 0.79
93 | U13A A15G C27U A57G | ≤ 0.5
94 | U13C C22G C27A G51C | ≤ 0.5
95 | U13A A14C C22A U54C | ≤ 0.5
96 | U13C C22U G38C G51A A57C | ≤ 0.5

Row | Variant | yeast fitness
97 | U13A U35C C46U C55G | ≤ 0.5
98 | G12C U19A C27G A65C G68A | ≤ 0.5
99 | U13A A45G G58C A69U A70U | 0.603
100 | U13A C27U A70U | 0.867
101 | U13C C55G | 0.645
102 | G12C U26A U35A | ≤ 0.5
103 | U13A G50C | 0.653
104 | U13A A36G | 1.02
105 | U13A C22G U59G A65U | ≤ 0.5
106 | U13A A69U | 0.984
107 | U13C C29G C62U A69C | 0.537
108 | U13A A37U | 0.63
109 | U13A A20G A21U A40U | ≤ 0.5
110 | G12C U28A G50A | 0.606
111 | G12U C60G | ≤ 0.5
112 | U13C C27G A40U C66U | 0.538
113 | U13A C49A | 0.654
114 | U13A C49U | 1.02
115 | U13A G50C A70U | ≤ 0.5
116 | U13A C31A G44A A57G | ≤ 0.5
117 | U13A U47A C60A A69C | 0.525
118 | U13C A14C U16C U64C A65C | ≤ 0.5
119 | U13A C24U U35A A43C G50C | ≤ 0.5
120 | U13A U53A | 0.59

Row | Variant | yeast fitness
121 | U13A U28A U47G | 0.528
122 | U13A C33G A40G C60A | ≤ 0.5
123 | U13A C27U U64C | 0.937
124 | U13A C30A C31U A43C | 0.942
125 | U13A A40G U47G G63C | 0.535
126 | U13A U28G G50C A57U C62A | 0.931
127 | U13C G25A C31U G38C | 0.659
128 | U13A C34G A45C A57C | ≤ 0.5
129 | U13A C22G C24A C46G C55U | 0.551
130 | G12C U28A | 1.04
131 | G12C U32G C33G | 0.543
132 | U13C G52A C55G A69U | ≤ 0.5
133 | U13A A21C | 0.65
134 | U13C A37U | 0.543
135 | U13C C31U C55G G67C | ≤ 0.5
136 | U13C C31A C55A | 0.565
137 | U13C A37G C49G C55U G56C G68A | ≤ 0.5
138 | U13A A40G A42G A57C C66U | 0.522
139 | U13C A36C C66U | ≤ 0.5
140 | U13C C29G A36G G41A G48C A57U | ≤ 0.5
141 | G12C U16A C60G C61U | ≤ 0.5
142 | G12C U16C U28A C60U | ≤ 0.5
143 | U13C A20C C22U C60G | ≤ 0.5
144 | U13A G67C | 0.945

Row | Variant | yeast fitness
145 | U13A A14C U19C U32A G63C | 0.64
146 | U13A C55A | 0.648
147 | U13C C31G A40C A42G G51A | 0.578
148 | U13A A36G A43U G51A | ≤ 0.5
149 | U13A A14C C22A C31A A37G C55U A57G | ≤ 0.5
150 | U13A G18C A36G G41C C55U | 0.55
151 | U13A A42G | 0.851
152 | U13A A42C | 1.05
153 | U13C A20G C49A U59C C62U A65U A70C | 0.53
154 | U13A G23A A36C G38A C61G | ≤ 0.5
155 | U13A C66U G68C | 0.51
156 | G12C U47A U54C | 0.519
157 | G12C U32C A37C A45G A57C | ≤ 0.5
158 | U13A C27G U59C | ≤ 0.5
159 | U13C C29A | 0.618
160 | U13C G18A C46G U47A C49U C55G A57C | ≤ 0.5
161 | U13A C22G U32C A42C G48C C55G G63A G68C | ≤ 0.5
162 | U13C A14U U32C | 0.53
163 | U13A C61G G68C | ≤ 0.5
164 | U13A C22G C24A C46G C55U C61A | ≤ 0.5
165 | U13C G23C U47C | ≤ 0.5
166 | U13C A14C A45U C66U | ≤ 0.5
167 | U13A A43U G50A U54G G68C | ≤ 0.5
